Results reported in ChEMBL document CHEMBL1671619, “Efficacy of pyrvinium pamoate against Cryptosporidium parvum infection in vitro and in a neonatal mouse model” (Antimicrob Agents Chemother, 2008).
Calls of active or inactive are those of the source. The calls are words filed in the database; no cut-off is given here.

Legend:
[1] = test system: HCT-8; experiment: Cytotoxicity against human HCT8 cells assessed as reduction in viable cells at 80 uM by neutral red assay; format: cell-based; conditions: hct-8, 80 µM
[2] = test system: HCT-8; experiment: Cytotoxicity against human HCT8 cells assessed as reduction in viable cells at 100 uM by neutral red assay; format: cell-based; conditions: hct-8, 100 µM
[3] = test system: Cryptosporidium parvum; experiment: Antimicrobial activity against Cryptosporidium parvum infected in human HCT-8 cells after 48 hrs by ELISA; format: functional, organism-based; conditions: HCT-8, 48 h
In short: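 HCT-8 monolayers (5 × 10⁴ cells/well, seeded 24 h before) infected with 5 × 10³ Iowa-isolate oocysts in medium with 0.05% bile salts, 90 min at 37°C, then washed. Drug added in growth medium (0.5% DMSO final for DMSO-dissolved drug), 48 h at 37°C. Formalin-fixed; rat anti-sporozoite serum, HRP anti-rat, TMB, A450. Freeze-thawed oocyst background subtracted; % inhibition vs untreated infected wells; triplicate wells, two experiments.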

[4] = test system: HCT-8; experiment: Cytotoxicity against human HCT8 cells assessed as reduction in viable cells by neutral red assay; format: cell-based
[5] = test system: Cryptosporidium parvum; experiment: Antimicrobial activity against Cryptosporidium parvum infected in neonatal ICR swiss mouse assessed as reduction in oocyst shedding at 150 mg/kg/day, po measured on day 6; format: functional; set-up: scale not given: the % may be the effect or the level left
[6] = test system: Cryptosporidium parvum; experiment: Antimicrobial activity against Cryptosporidium parvum infected in human HCT-8 cells; format: functional, organism-based
[7] = test system: Cryptosporidium parvum; experiment: Antimicrobial activity against Cryptosporidium parvum infected in SCID mouse assessed as reduction in parasite burden at 100 mg/kg/day, po for 10 days; format: functional, organism-based
[8] = test system: Cryptosporidium parvum; experiment: Antimicrobial activity against Cryptosporidium parvum infected in SCID mouse assessed as reduction in parasite burden at 200 mg/kg/day, po for 10 days; format: functional, organism-based
[9] = test system: Cryptosporidium parvum; experiment: Antimicrobial activity against Cryptosporidium parvum infected in neonatal ICR swiss mouse assessed as reduction in oocyst shedding at 50 mg/kg/day, po measured on day 6; format: functional; set-up: scale not given: the % may be the effect or the level left
[10] = test system: Cryptosporidium parvum; experiment: Antimicrobial activity against Cryptosporidium parvum infected in neonatal BALB/C mouse assessed as reduction in oocyst shedding at 100 mg/kg/day, po for 4 days treated 3 days postinfection; format: functional; set-up: scale not given: the % may be the effect or the level left
In short: (§1)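 3-day-old BALB/c mice were inoculated orally with 10⁵ Iowa-isolate oocysts, and oral daily dosing started 3 days postinfection; water-treated mice served as vehicle controls. Mice were killed on day 9. Distal-colon stool (2–3 μl) was smeared, methanol-fixed and IFA-stained, and oocysts were counted over 21 fields at ×400. % reduction was taken versus vehicle mice; Mann-Whitney tests were used.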

[11] = test system: Cryptosporidium parvum; experiment: Antimicrobial activity against Cryptosporidium parvum infected in neonatal BALB/C mouse assessed as reduction in trophozoites in ileum at 100 mg/kg/day, po for 6 days by hematoxylin and eosin staining; format: functional; set-up: scale not given: the % may be the effect or the level left
In short: (§2)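 Neonatal BALB/c mice were infected orally with 10⁵ oocysts and dosed orally for 6 days from day 3 postinfection, with necropsy on day 9. 1-cm sections of ileum (1–6 cm proximal to appendix), appendix/ileocecal junction and distal colon were formalin-fixed and H&E-stained. Two blinded readers counted trophozoites per 1,000 epithelial cells on duplicate sections. The per-mouse summary score summed all sections; comparison was against water-vehicle controls.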

[12] = test system: Cryptosporidium parvum; experiment: Antimicrobial activity against Cryptosporidium parvum infected in human HCT-8 cells assessed as growth inhibition after 48 hrs by ELISA; format: functional
In short: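 HCT-8 cells seeded at 5 × 10⁴/well 24 h before infection, then infected with 5 × 10³ Iowa-isolate oocysts in RPMI/10% FBS/0.05% bile salts for 90 min at 37°C and washed. Drug was added and cells incubated 48 h at 37°C, formalin-fixed, then probed with rat anti-sporozoite serum, HRP anti-rat and TMB, read at A450. Freeze-thawed-oocyst background was subtracted; % inhibition was taken versus untreated infected wells. Triplicate wells, two experiments.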

[13] = test system: Cryptosporidium parvum; experiment: Antimicrobial activity against Cryptosporidium parvum infected in neonatal BALB/C mouse assessed as reduction in trophozoites in colon at 100 mg/kg/day, po for 6 days by hematoxylin and eosin staining; format: functional; set-up: scale not given: the % may be the effect or the level left; in short: as §2
[14] = test system: Cryptosporidium parvum; experiment: Antimicrobial activity against Cryptosporidium parvum GCH1 infected in MDBK cells after 48 hrs by ELISA; format: functional
[15] = test system: Cryptosporidium parvum; experiment: Antimicrobial activity against Cryptosporidium parvum infected in neonatal BALB/C mouse assessed as reduction in oocyst shedding at 100 mg/kg/day, po for 6 days treated 3 days postinfection; format: functional; set-up: scale not given: the % may be the effect or the level left; in short: as §1
[16] = test system: Cryptosporidium parvum; experiment: Antimicrobial activity against Cryptosporidium parvum infected in neonatal BALB/C mouse assessed as reduction in trophozoites in appendix at 100 mg/kg/day, po for 6 days by hematoxylin and eosin staining; format: functional; set-up: scale not given: the % may be the effect or the level left; in short: as §2
[17] = test system: Cryptosporidium parvum; experiment: Antimicrobial activity against Cryptosporidium parvum infected in neonatal BALB/C mouse assessed as reduction in number of trophozoites at 5 mg/kg/day, po for 6 days; set-up: scale not given: the % may be the effect or the level left
[18] = test system: Cryptosporidium parvum; experiment: Antimicrobial activity against Cryptosporidium parvum infected in neonatal BALB/C mouse assessed as reduction in oocyst shedding at 12.5 mg/kg/day, po for 4 days treated 3 days postinfection; format: functional; set-up: scale not given: the % may be the effect or the level left
In short: (§3)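 3-day-old BALB/c mice infected orally with 10⁵ Iowa-isolate oocysts. Oral dosing from day 3 post-infection, 4 or 6 consecutive days, in water with 5% DMSO or 5–10% ethanol final; vehicle controls matched. Euthanized day 9 post-infection. Distal-colon stool smears (2–3 μl) were methanol-fixed and IFA-stained. Oocysts counted over 21 fields at ×400 along a transect; reduction expressed relative to vehicle controls.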

[19] = test system: Cryptosporidium parvum; experiment: Antimicrobial activity against Cryptosporidium parvum infected in neonatal BALB/C mouse assessed as reduction in oocyst shedding at 5 mg/kg/day, po for 4 days treated 3 days postinfection; format: functional; set-up: scale not given: the % may be the effect or the level left; in short: as §3
[20] = test system: HCT-8; experiment: Cytotoxicity against human HCT8 cells assessed as reduction in viable cells after 48 hrs by MTS assay; format: cell-based; conditions: hct-8, 48 h
[21] = test system: Cryptosporidium parvum; experiment: Antimicrobial activity against Cryptosporidium parvum infected in neonatal BALB/C mouse assessed as reduction in number of trophozoites at 5 mg/kg/day, po for 6 days; format: functional; set-up: scale not given: the % may be the effect or the level left; conditions: in the assay text read “100 mg/kg/day” for “5 mg/kg/day”
In short: (§4)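 Infected neonatal BALB/c mice (10⁵ oocysts orally at 3 days old) dosed orally for 6 days from day 3; killed day 9. 1-cm ileal sections (1–6 cm proximal to appendix), appendix/ileocecal junction, and distal colon were formalin-fixed and H&E-stained. Trophozoites per 1,000 epithelial cells scored blind by two readers on duplicate sections. Per-mouse summary score summed across sections; compared with vehicle controls.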

[22] = test system: Cryptosporidium parvum; experiment: Antimicrobial activity against Cryptosporidium parvum infected in neonatal BALB/C mouse assessed as reduction in oocyst shedding at 5 mg/kg/day, po for 6 days treated 3 days postinfection; format: functional; set-up: scale not given: the % may be the effect or the level left; in short: as §3
[23] = test system: HCT-8; experiment: Cytotoxicity against human HCT8 cells assessed as reduction in viable cells after 48 hrs at 1.6 uM by MTS assay; format: cell-based; conditions: hct-8, 48 h
[24] = test system: Cryptosporidium parvum; experiment: Antimicrobial activity against Cryptosporidium parvum infected in neonatal BALB/C mouse assessed as reduction in trophozoites in appendix at 5 mg/kg/day, po for 6 days by hematoxylin and eosin staining; format: functional; set-up: scale not given: the % may be the effect or the level left; in short: as §4
[25] = test system: Cryptosporidium parvum; experiment: Antimicrobial activity against Cryptosporidium parvum infected in neonatal BALB/C mouse assessed as reduction in trophozoites in ileum at 5 mg/kg/day, po for 6 days by hematoxylin and eosin staining; format: functional; set-up: scale not given: the % may be the effect or the level left; in short: as §4
[26] = test system: Cryptosporidium parvum; experiment: Antimicrobial activity against Cryptosporidium parvum infected in neonatal BALB/C mouse assessed as reduction in trophozoites in colon at 5 mg/kg/day, po for 6 days by hematoxylin and eosin staining; format: functional; set-up: scale not given: the % may be the effect or the level left; in short: as §4

## CCN(CC)CCCC(C)Nc1ccnc2cc(Cl)ccc12 (stereo not drawn) [CHLOROQUINE]
[1]
  Activity: 12%
[2]
  Activity: 15%
[3]
  IC50: 27 µM
[4]
  Activity: < 5%

## CC(=O)Oc1ccccc1C(=O)Nc1ncc([N+](=O)[O-])s1 [NITAZOXANIDE]
[5]
  Activity: <5%
[6]
  IC50: 3.8 µM
[7]
  Activity: inactive
[8]
  Activity: inactive

## NC[C@@H]1O[C@H](O[C@H]2[C@@H](O)[C@H](O[C@@H]3[C@@H](O)[C@H](N)C[C@H](N)[C@H]3O[C@H]3O[C@H](CO)[C@@H](O)[C@H](O)[C@H]3N)O[C@@H]2CO)[C@H](N)[C@@H](O)[C@@H]1O [PAROMOMYCIN]
[9]
  Activity: <2%
[10]
  Activity: 95%
[11]
  Activity: 90%
[12]
  inhibition (INH): 40%
[13]
  Activity: 90%
[14]
  Activity: >80%
[15]
  Activity: 96.4%
[3]
  IC50: 711 µM
[16]
  Activity: 90%
[17]
  Activity: 85%

## Cc1cc(/C=C/c2ccc3cc(N(C)C)ccc3[n+]2C)c(C)n1-c1ccccc1 [PYRVINIUM]
[18]
  Activity: 89.3%
[19]
  Activity: 92.6%
[20]
  Activity: < 15%
[21]
  Activity: 99%
[22]
  Activity: 96.6%
[23]
  Activity: 40%
[24]
  Activity: 90%
[3]
  IC50: 0.354 µM
[25]
  Activity: 90%
[26]
  Activity: 90%
